Consider 2 molecules from ChEMBL document CHEMBL4052702 (Bioorg Med Chem Lett, 2017).

Assay [1] addresses T1, Protein deacetylase HDAC6 (Homo sapiens) (UniProt Q9UBN7).
T1 sequence (whole entry): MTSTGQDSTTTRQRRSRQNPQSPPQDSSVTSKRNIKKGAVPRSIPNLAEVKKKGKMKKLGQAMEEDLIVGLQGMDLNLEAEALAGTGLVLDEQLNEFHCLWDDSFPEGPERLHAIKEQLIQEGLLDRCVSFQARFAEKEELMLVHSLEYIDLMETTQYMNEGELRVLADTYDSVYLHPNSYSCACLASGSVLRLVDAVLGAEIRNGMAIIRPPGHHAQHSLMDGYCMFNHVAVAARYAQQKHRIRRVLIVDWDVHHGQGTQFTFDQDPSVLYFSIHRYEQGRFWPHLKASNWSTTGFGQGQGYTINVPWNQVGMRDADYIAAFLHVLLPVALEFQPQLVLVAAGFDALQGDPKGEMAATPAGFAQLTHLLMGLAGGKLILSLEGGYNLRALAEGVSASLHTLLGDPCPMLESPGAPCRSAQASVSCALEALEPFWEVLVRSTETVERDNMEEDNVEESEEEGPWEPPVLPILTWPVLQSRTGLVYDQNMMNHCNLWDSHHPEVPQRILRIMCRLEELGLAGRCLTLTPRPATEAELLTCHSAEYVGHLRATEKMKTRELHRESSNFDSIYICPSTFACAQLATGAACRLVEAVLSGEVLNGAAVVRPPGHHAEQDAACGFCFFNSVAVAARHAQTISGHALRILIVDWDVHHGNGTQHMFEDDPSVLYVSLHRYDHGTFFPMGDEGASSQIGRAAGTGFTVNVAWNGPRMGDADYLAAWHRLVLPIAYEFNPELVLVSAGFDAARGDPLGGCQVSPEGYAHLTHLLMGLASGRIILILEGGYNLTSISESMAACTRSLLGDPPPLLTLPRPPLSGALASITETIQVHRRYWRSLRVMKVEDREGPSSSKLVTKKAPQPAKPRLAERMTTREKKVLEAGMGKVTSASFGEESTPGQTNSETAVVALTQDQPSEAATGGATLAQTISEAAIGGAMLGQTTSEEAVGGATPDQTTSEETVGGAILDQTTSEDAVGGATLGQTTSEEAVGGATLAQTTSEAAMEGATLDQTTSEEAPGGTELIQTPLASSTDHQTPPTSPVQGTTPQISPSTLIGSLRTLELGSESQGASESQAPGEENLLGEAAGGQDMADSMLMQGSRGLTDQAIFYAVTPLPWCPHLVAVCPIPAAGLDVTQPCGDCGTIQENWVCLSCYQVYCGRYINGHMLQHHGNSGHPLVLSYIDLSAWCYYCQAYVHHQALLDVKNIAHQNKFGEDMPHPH
Put plainly: Inhibition of HDAC6 in human U937 cells assessed as increase in acetylated-alpha-tubulin level incubated for 18 hrs by Western blot method. It is filed as cell-based. Put shortly:
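U937 cells were treated with inhibitor at 10–40 µM, with 1% DMSO as vehicle control. Cells were then lysed, run on SDS-PAGE, transferred to PVDF and western-blotted for acetyl-Lys40 α-tubulin, with acetyl-Lys9 histone H3 as the class I marker. GAPDH was probed as a loading control, and trials were repeated.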
A general note: Immunoblotting shows a protein as a band on a membrane.

The target in assay [2] is T2, Histone deacetylase 1 (Homo sapiens, UniProt Q13547). Put plainly: Inhibition of HDAC1 in human U937 cells assessed as increase in acetylated-histone H3 level at 10 to 40 uM incubated for 18 hrs by Western blot method. It counts as cell-based. Put shortly:
(§1)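 U937 cells were treated with 10–40 µM compound, with a 1% DMSO vehicle control. Cells were then lysed and the lysates run on SDS-PAGE and transferred to PVDF. Blots were probed for histone H3 acetyl-Lys9, which reports class I HDAC (1, 2, 3) inhibition, with GAPDH as the loading control. Repeat trials were run.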

Assay [3] deals with T3, Histone deacetylase 2 (Homo sapiens, UniProt Q92769). Put plainly: Inhibition of HDAC2 in human U937 cells assessed as increase in acetylated-histone H3 level at 10 to 40 uM incubated for 18 hrs by Western blot method. It counts as cell-based. The method, boiled down: as §1
In assay [4] the target is T4, Histone deacetylase 3 (Homo sapiens, UniProt O15379). Put plainly: Inhibition of HDAC3 in human U937 cells assessed as increase in acetylated-histone H3 level at 10 to 40 uM incubated for 18 hrs by Western blot method. It is filed as cell-based. Put shortly: as §1
The species entered for assay [5] is Homo sapiens. Put plainly: Inhibition of HDAC in human HeLa-S3 cells lysates assessed as remaining enzyme activity at 1.2 x 10^-5 M pre-incubated for 15 mins before HDAC-Glo I/II substrate addition and measured after 30 mins post substrate addition. It is filed as cell-free.
The species named for assay [6] is Homo sapiens. Put plainly: Inhibition of HDAC in human HeLa-S3 cells lysates assessed as remaining enzyme activity at 6 x 10^-6 M pre-incubated for 15 mins before HDAC-Glo I/II substrate addition and measured after 30 mins post substrate addition. It is filed as cell-free.
The species named for assay [7] is Homo sapiens. Put plainly: Inhibition of HDAC in human HeLa-S3 cells lysates assessed as remaining enzyme activity at 3 x 10^-6 M pre-incubated for 15 mins before HDAC-Glo I/II substrate addition and measured after 30 mins post substrate addition. It is filed as cell-free.
Assay [8] is filed under the species Homo sapiens. Put plainly: Inhibition of HDAC in human HeLa-S3 cells lysates assessed as remaining enzyme activity at 1.5 x 10^-6 M pre-incubated for 15 mins before HDAC-Glo I/II substrate addition and measured after 30 mins post substrate addition. It is filed as cell-free.
For assay [9], the species on record is Homo sapiens. Put plainly: Inhibition of HDAC in human HeLa-S3 cells lysates assessed as remaining enzyme activity at 7.5 x 10^-7 M pre-incubated for 15 mins before HDAC-Glo I/II substrate addition and measured after 30 mins post substrate addition. It counts as cell-free.
In assay [10] the target is T2, Histone deacetylase 1. Description: Inhibition of HDAC1 (unknown origin) assessed as remaining enzyme activity at 0.25 uM by ELISA-based assay. Put shortly:
(§2)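 Isoform screen by ELISA-based HDAC activity assay against HDAC1, HDAC2, HDAC3 and HDAC6. Each analog was tested at one final concentration: 0.025, 0.125, 0.25 or 1.25 µM. Read-out is percent deacetylase activity remaining, given as the mean with standard error of at least two independent trials.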
(In general: ELISA stands for enzyme-linked immunosorbent assay.)

Assay [11] has as its target T3, Histone deacetylase 2. Description: Inhibition of HDAC2 (unknown origin) assessed as remaining enzyme activity at 0.25 uM by ELISA-based assay. Put shortly: as §2
The target in assay [12] is T4, Histone deacetylase 3. Description: Inhibition of HDAC3 (unknown origin) assessed as remaining enzyme activity at 0.25 uM by ELISA-based assay. The method, boiled down:
as §2

In assay [13] the target is T1, Protein deacetylase HDAC6 (Homo sapiens). Description: Inhibition of HDAC6 (unknown origin) assessed as remaining enzyme activity at 0.25 uM by ELISA-based assay. Put shortly: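 Single-concentration isoform screen using an ELISA-based HDAC activity assay, run in parallel against HDAC1, HDAC2, HDAC3 and HDAC6. Read-out is percent deacetylase activity remaining, given as the mean of at least two independent trials with standard error.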

The target of assay [14] is T3, Histone deacetylase 2. Description: Inhibition of HDAC2 (unknown origin) assessed as remaining enzyme activity at 5 x 10^-7 M by ELISA-based assay.
In assay [15] the target is T4, Histone deacetylase 3. Description: Inhibition of HDAC3 (unknown origin) assessed as remaining enzyme activity at 5 x 10^-7 M by ELISA-based assay.

SMILES strings stand for the structures. Calls of active or inactive are those of the source. The calls are words filed in the database; no cut-off is given here.

T4 sequence (O15379 whole entry): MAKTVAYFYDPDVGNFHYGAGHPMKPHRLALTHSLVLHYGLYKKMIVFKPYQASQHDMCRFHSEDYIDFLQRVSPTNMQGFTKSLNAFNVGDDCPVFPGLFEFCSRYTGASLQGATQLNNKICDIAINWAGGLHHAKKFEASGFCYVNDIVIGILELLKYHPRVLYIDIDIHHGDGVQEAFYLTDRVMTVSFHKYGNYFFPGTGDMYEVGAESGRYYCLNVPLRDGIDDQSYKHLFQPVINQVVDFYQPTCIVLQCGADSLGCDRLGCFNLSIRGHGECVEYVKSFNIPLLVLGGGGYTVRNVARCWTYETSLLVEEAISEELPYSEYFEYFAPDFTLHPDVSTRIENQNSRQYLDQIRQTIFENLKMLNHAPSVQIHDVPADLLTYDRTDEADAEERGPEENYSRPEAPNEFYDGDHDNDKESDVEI
T3 sequence (Q92769 whole entry): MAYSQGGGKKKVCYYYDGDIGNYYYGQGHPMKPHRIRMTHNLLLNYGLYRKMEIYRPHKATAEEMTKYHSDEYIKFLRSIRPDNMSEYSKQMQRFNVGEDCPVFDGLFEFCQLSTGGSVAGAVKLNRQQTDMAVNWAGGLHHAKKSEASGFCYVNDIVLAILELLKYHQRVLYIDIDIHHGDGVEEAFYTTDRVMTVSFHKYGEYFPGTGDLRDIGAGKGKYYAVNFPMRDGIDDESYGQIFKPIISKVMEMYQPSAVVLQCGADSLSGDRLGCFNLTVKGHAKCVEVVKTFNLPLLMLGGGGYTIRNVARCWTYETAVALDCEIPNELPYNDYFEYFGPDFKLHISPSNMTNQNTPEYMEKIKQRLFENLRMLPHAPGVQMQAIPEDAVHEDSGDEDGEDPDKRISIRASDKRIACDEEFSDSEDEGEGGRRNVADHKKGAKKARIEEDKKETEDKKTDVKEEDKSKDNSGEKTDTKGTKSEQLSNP
T2 sequence (Q13547 whole entry): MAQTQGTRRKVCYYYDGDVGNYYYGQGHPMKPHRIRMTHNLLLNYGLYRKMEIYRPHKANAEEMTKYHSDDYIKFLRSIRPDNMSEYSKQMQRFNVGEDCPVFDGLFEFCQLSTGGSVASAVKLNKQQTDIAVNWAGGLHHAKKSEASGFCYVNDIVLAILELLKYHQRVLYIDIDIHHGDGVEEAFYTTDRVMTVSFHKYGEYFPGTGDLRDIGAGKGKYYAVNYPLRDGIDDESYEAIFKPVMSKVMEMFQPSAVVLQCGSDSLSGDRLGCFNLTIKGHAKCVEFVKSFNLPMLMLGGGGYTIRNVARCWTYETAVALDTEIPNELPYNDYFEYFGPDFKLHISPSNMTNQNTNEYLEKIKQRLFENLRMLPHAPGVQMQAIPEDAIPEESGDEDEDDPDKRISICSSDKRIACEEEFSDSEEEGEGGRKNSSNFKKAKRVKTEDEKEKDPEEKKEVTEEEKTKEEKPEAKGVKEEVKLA

In the case of `O=C(CCCC(CCC(=O)Nc1ccccc1)Cc1ccccc1)NO` (stereo not given), the inhibition entry in assay [1] is “Dose-dependent effect”. Moreover, the inhibition result at Histone deacetylase 1 [2], on Histone deacetylase 2 [3] and on Histone deacetylase 3 [4] was “Active” each time.
Take `CCCCC(CCCC(=O)NO)CCC(=O)Nc1ccccc1` (stereo not given): the Activity in the assay filed under Homo sapiens [5] is 23%; in the assay filed under Homo sapiens [6], 42%; in the assay filed under Homo sapiens [7] it was 66%; in the assay filed under Homo sapiens [8], 88%; in the assay listed under Homo sapiens [9], 101%; at Histone deacetylase 1 [10], 81 to 84%. For the same molecule, the Activity at Histone deacetylase 2 [11] is 83%; at Histone deacetylase 3 [12], 74 to 92%; in assay [13] it was 35%; at Histone deacetylase 2 [14], 73%; at Histone deacetylase 3 [15] it was 83%.
